# Experimental data pooled from the literature.
# Each line is one published result; the experiments were not run side by side.
Compound,cell line,effect on,mode,method,time,IC50 [nM]
O=C(CSc1nc2ccccc2s1)N/N=C/c1ccc(OCC(=O)Nc2ccc([N+](=O)[O-])cc2)cc1,CAPAN-1,cell growth or viability,,MTS,72 h,29400
COC(=O)Nc1nc2ccc(C(=O)c3cccs3)cc2[nH]1,HepaRG,reactive oxygen species,inhibitor,,16 h,9610
O=C(NO)c1ccc(Cn2cnc3c(Nc4cccc([N+](=O)[O-])c4)ncnc32)cc1,THP-1,cell growth or viability,,MTT,72 h,530
O=c1cc(OCc2cc(-c3ccccn3)no2)c2ccccc2o1,CAPAN-1,cell growth or viability,,MTS,72 h,> 100000
COc1cc([C@@H]2c3cc4c(cc3[C@H](O)[C@H]3COC(=O)[C@H]23)OCO4)cc(OC)c1OC,MP46,cell growth or viability,,ATP luminescence,72 h,6.56
c1ccc(-c2cc(CNc3cccc4cccnc34)on2)cc1,CAPAN-1,cell growth or viability,,MTS,72 h,11400
Cc1noc(C)c1-c1cc(C(O)(c2ccccn2)c2ccccn2)c2nc(C3CC3)[nH]c2c1,MP46,cell growth or viability,,ATP luminescence,72 h,71.2
c1ccc(Oc2ccc(Nc3c4c(nc5ccccc35)CCC4)cc2)cc1,THP-1,cell growth or viability,,,72 h,18300
N#Cc1ccc(-c2cc(CNc3cccc4cccnc34)on2)cc1,CAPAN-1,cell growth or viability,,MTS,72 h,13100
COc1ccc(-c2nc(N3CCOCC3)c3sc(CN(C)c4ncc(C(=O)NO)cn4)cc3n2)cn1,MP46,cell growth or viability,,ATP luminescence,72 h,9.29
Cc1cc2c(C(=O)O)cccc2n1-c1nc2c(c(NCc3ccccc3)n1)CCCN2,SW-620,cell growth or viability,,,72 h,2100
O=C(CSc1nc2ccccc2s1)N/N=C/c1ccc(OCC(=O)Nc2cccc(Br)c2)cc1,CAPAN-1,cell growth or viability,,MTS,72 h,> 100000
O=c1cc(OCc2cc(-c3ccc(Cl)cc3Cl)no2)c2ccccc2o1,CAPAN-1,cell growth or viability,,MTS,72 h,80100
O=C(NO)c1ccc(Cn2cnc3c(Nc4ccc(Cl)cc4)ncnc32)cc1,THP-1,cell growth or viability,,MTT,72 h,190
CC(C)C[C@H](NC(=O)[C@H](Cc1ccccc1)NC(=O)c1cnccn1)B(O)O,MP46,cell growth or viability,,ATP luminescence,72 h,3.52
FC(F)(F)c1ccc(-c2cc(COc3cc(C(F)(F)F)nc4ccccc34)on2)cc1,CAPAN-1,cell growth or viability,,MTS,72 h,> 100000
COc1cccc2c1C(=O)c1c(O)c3c(c(O)c1C2=O)C[C@@](O)(C(=O)CO)C[C@@H]3O[C@H]1C[C@H](N)[C@H](O)[C@H](C)O1,SW-620,cell growth or viability,,MTT,72 h,300
CC(C)(C)c1cc(/C=C2\SC(N)=NC2=O)cc(C(C)(C)C)c1O,HepaRG,reactive oxygen species,inhibitor,,16 h,830
Nc1ccccc1NC(=O)c1ccc(Cn2cnc3c(Nc4ccc(Cl)cc4)ncnc32)cc1,THP-1,cell growth or viability,,MTT,72 h,480
N#Cc1ccc(-c2cc(COc3cc(=O)oc4ccccc34)on2)cc1,CAPAN-1,cell growth or viability,,MTS,72 h,> 100000
O=P1(C2CCCCC2)CCCCC1,SW-620,cell growth or viability,,MTT,72 h,16100
